A selection: hits, their analogues and other compounds. The true share with any hit is near 2%.
M5 PAM: human M5 muscarinic receptor positive allosteric modulators, primary screen, CHO-K1 cells, Fluo-8 calcium fluorescence; activation, % at 3 µM; hit rate 0.3% among 360,000; AID 624038, 2012; CHO-K1 hM5, ACh EC20 PAM; 0% = ACh EC20, 100% = ACh EC100;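 active means activation above the run cutoff, the mean activation of all test compounds plus 3 SD, cut at about 18% in these data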
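Test system: CHO-K1 hM5 cells / Doses: single-point, 3 µM nominal / Times: Post-acetylcholine fluorescence recording 140 s / Technique: Fluo-8 calcium fluorescence / Measure: Max/basal fluorescence ratio as % of EC20–EC100 ACh window / Benchmarks: low control EC20 acetylcholine (0%), high control EC100 acetylcholine (100%) / Replicates: one well per compound, no replicates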
CHRM5 antagonist: human M5 muscarinic receptor antagonists, primary screen, CHO cells, Fluo-8 calcium fluorescence | inhibition, % at 3 µM | AID 624040, 2012 | hit rate 0.59% among 360,000 | Muscarinic acetylcholine receptor M5 (Homo sapiens), P08912 | CHO-hM5 cells, ACh EC80;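 active means inhibition above a per-plate cutoff, the mean of that plate's test compounds plus 3 SD, cut at about 27% in these data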;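 further: 0% = acetylcholine EC80 with DMSO and 100% = DMSO without agonist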
CHRM1 antagonist: human M1 muscarinic receptor antagonists, primary screen, CHO-K1 cells, Fluo-8 calcium fluorescence, 1536-well; Muscarinic acetylcholine receptor M1 (Homo sapiens), P11229; hit rate 1.3% among 360,000; CHO-K1 hM1, ACh EC80 antagonist; inhibition, % at 3 µM;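 active means percent inhibition above its own plate's cutoff, namely the mean of that plate's compound wells plus 3 SD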;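 further: peak over basal fluorescence ratio during 140 s after agonist addition; 0% = ACh EC80 plus DMSO and 100% = DMSO alone without agonist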
Target sequence (P11229 whole entry, looked up): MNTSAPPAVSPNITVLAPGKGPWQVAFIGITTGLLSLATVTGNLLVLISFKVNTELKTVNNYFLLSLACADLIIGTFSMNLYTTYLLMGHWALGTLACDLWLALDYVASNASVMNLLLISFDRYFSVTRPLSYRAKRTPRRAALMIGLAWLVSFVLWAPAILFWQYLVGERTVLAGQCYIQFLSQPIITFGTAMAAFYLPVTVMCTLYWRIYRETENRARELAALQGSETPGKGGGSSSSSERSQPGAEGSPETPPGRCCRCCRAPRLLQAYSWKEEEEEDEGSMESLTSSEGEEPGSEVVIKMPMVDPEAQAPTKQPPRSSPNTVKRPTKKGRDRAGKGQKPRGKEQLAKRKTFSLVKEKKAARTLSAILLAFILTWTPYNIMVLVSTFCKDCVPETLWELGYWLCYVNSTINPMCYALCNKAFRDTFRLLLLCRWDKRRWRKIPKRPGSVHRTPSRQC
M5 ag: human M5 muscarinic receptor agonists, primary screen, CHO-K1 cells, Fluo-8 calcium fluorescence | Muscarinic acetylcholine receptor M5 (Homo sapiens), P08912 | CHO-K1 hM5 cells; 0% DMSO wells, 100% maximal acetylcholine response | activation, % at 3 µM | hit rate 0.19% among 360,000;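 active means activation above the run's mean over test compounds plus 3 SD, cut at about 23% in these data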;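 further: signal is peak over basal fluorescence ratio across the kinetic read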
M1 ag: human M1 muscarinic receptor agonists, primary screen, Fluo-8 calcium fluorescence, CHO-K1 cells, HTS | Muscarinic acetylcholine receptor M1 (Homo sapiens), P11229 | CHO-K1 hM1, agonist mode; 0% DMSO, 100% acetylcholine EC100 | activation, % at 3 µM | hit rate 0.33% among 360,000;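 active means activation above the run's mean compound activation plus 3 SD, cut at about 16% in these data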;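 further: peak over basal fluorescence ratio within a 140 s kinetic read after compound addition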
M1 PAM: human M1 muscarinic receptor positive allosteric modulators, primary screen, CHO-K1 cells, Fluo-8 calcium fluorescence, 1536-well; Muscarinic acetylcholine receptor M1 (Homo sapiens), P11229; CHO-K1 hM1, ACh EC20; 0% = ACh EC20, 100% = maximal ACh; activation, % at 3 µM; hit rate 0.088% among 360,000; in the data active means activation above about 19%, passing the limit was not always enough
Numbers without * were called inactive.

Results for CC1=C/C(=N\OS(=O)(=O)c2ccccc2)C(C)=CC1=O ?
M5 PAM: -26; CHRM5 antagonist: 66*; CHRM1 antagonist: 32*; M5 ag: 44*; M1 ag: 10; M1 PAM: -11

How did Cc1ccc(S(=O)(=O)N(C)C[C@@H]2OCc3cnnn3CCCC(=O)N([C@H](C)CO)C[C@H]2C)cc1 do in these assays?
M5 PAM: 3; CHRM5 antagonist: -9; CHRM1 antagonist: 7; M5 ag: 3; M1 ag: -5; M1 PAM: -3

What do the screens show for `Cc1c(C(=O)N2CCN(c3ccccc3F)CC2)oc2c1C(=O)CC(C)(C)C2`?
M5 PAM: -8; CHRM5 antagonist: 14; CHRM1 antagonist: 10; M5 ag: 0; M1 ag: 0; M1 PAM: -2

What do the screens show for `COc1cccc(C(=O)N/N=C2/SCC(=O)N2CCc2ccc(OC)c(OC)c2)c1`?
M5 PAM: -3; CHRM5 antagonist: -4; CHRM1 antagonist: 13; M5 ag: 2; M1 ag: -6; M1 PAM: -7

How did OC(c1cccc(Cl)c1)c1nc(-c2csc3ccccc23)cs1 (centres undefined) do in these assays?
M5 PAM: 5; CHRM5 antagonist: -4; CHRM1 antagonist: -13; M5 ag: 0; M1 ag: 1; M1 PAM: 10

Results for CNCC/C=C1/c2ccccc2CSc2ccccc21 ?
M5 PAM: -30; CHRM5 antagonist: 81*; CHRM1 antagonist: 95*; M5 ag: -12; M1 ag: -2; M1 PAM: -21

Results for CN(C)CC#CCC(O)(c1ccccc1)c1ccccc1 ?
M5 PAM: -31; CHRM5 antagonist: 24; CHRM1 antagonist: 87*; M5 ag: -19; M1 ag: -7; M1 PAM: -24

Results for O=C1CCC/C(=N\NC(=O)c2ccc(CSc3cccc4cccnc34)cc2)C1 ?
M5 PAM: 1; CHRM5 antagonist: 6; CHRM1 antagonist: -14; M5 ag: -7; M1 ag: 20*; M1 PAM: 11

What do the screens show for `CCOC(=O)N(C)C[C@@H]1OCc2cnnn2CCCC(=O)N([C@H](C)CO)C[C@@H]1C`?
M5 PAM: 0; CHRM5 antagonist: -13; CHRM1 antagonist: -14; M5 ag: -2; M1 ag: -1; M1 PAM: 13

What do the screens show for `CCN(CCn1cccn1)C(=O)CCc1nnc(-c2ccc3c(c2)OCO3)o1`?
M5 PAM: 22*; CHRM5 antagonist: -6; CHRM1 antagonist: -11; M5 ag: 0; M1 ag: -4; M1 PAM: 9

Results for CCNc1nc(NC(C)(C)C)nc(N2CCCCC2)n1 ?
M5 PAM: -22; CHRM5 antagonist: 61*; CHRM1 antagonist: 86*; M5 ag: -10; M1 ag: -11; M1 PAM: -28

Results for CC(=O)Nc1ccc(S(=O)(=O)NCc2ccc(C(=O)NCCN(C)Cc3ccccc3)cc2)cc1 ?
M5 PAM: -4; CHRM5 antagonist: 10; CHRM1 antagonist: -11; M5 ag: -1; M1 ag: -10; M1 PAM: 6

What do the screens show for `CN(C)C=Nc1nonc1-c1ccccc1`?
M5 PAM: 2; CHRM5 antagonist: 1; CHRM1 antagonist: -6; M5 ag: 0; M1 ag: -4; M1 PAM: 3
